Source: paper PMC7422904 (Translational Vision Science & Technology, 2020)

Tests used:
[1] = tested on: chicken chorioallantoic membranes; assay: Hen's egg test in chorioallantoic membrane
How it was run: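 Fertilized hen eggs incubated 10 days at 37 ± 1°C and 60 ± 1% relative humidity. Shell opened and inner membranes removed. Test compound (40, 80, 160, 320 µg) applied to the CAM and watched for 300 s. Controls: 0.9% NaCl (negative) and 0.1 M NaOH (positive); N = 10. Onset times of hemorrhage, lysis and coagulation were weighted 5, 7 and 9 in the OII equation.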

[2] = tested on: ocular hypertensive rat eyes; format: in vivo, Wistar rats; conditions: ocular hypertensive rats, single drop, Bimatoprost 8.8 µg/eye, N = 6
How it was run: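 Male Wistar rats (7–10 weeks) under i.p. ketamine/xylazine (90:10 mg/kg) plus topical 0.5% proxymetacaine. Right eye received 30 µL HA (10 mg/mL) intracamerally near the limbus, weekly for 3 weeks. Dosing (one 20 µL drop) began once IOP was raised. Groups: saline, test compound, bimatoprost, combination, normotensive saline; N = 6. IOP: TonoPen Vet on unsedated rats, mean of four readings.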

SMILES	irritancy classification in words (HET-CAM) ([1]; PnPP-19 at all concentrations tested, NaOH at 0.1 M, 300 seconds)	OII ± SEM (ocular irritation index) ([1]; positive control 0.1 M, observed 300 seconds, N = 10)	ability to reduce IOP (in words) [2]
[Na+].[OH-] [0.1 M NaOH, sodium hydroxide]	severely irritating	20.11± 0.32	
CCNC(=O)CCC/C=C\C[C@@H]1[C@@H](/C=C/[C@@H](O)CCc2ccccc2)[C@H](O)C[C@@H]1O [Bimatoprost]			not able to reduce IOP
